The test system of series [1] is Staphylococcus aureus. Nature of the series: Antibacterial activity against Staphylococcus aureus ATCC 25923 incubated for 16 to 20 hrs by broth microdilution method. The class given is functional. A general note: Dilution methods test growth across graded concentrations, often in twofold steps.
Series [2] relates to Staphylococcus epidermidis. In words: Antibacterial activity against Staphylococcus epidermidis ATCC 12228 incubated for 16 to 20 hrs by broth microdilution method. Type of series: functional.
The subject of series [3] is Staphylococcus aureus. Nature of the series: Antibiofilm activity against methicillin-resistant Staphylococcus aureus isolate 2 assessed as biofilm eradication incubated for 24 hrs by CBD assay. Type of series: functional. Conditions: for MBC: Staphylococcus aureus, isolate 2, 24 h. Put shortly:
(§1)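 Calgary Biofilm Device: pegs inoculated with mid-log culture diluted 1,000-fold in TSB + 0.5% glucose, 24 h 37 °C; washed pegs challenged with 2-fold dilutions 24 h 37 °C; pegs moved to fresh TSBG 24 h; MBEC = lowest concentration leaving no turbidity; 2–6 independent experiments.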

The test system of series [4] is Staphylococcus epidermidis. Nature of the series: Antibacterial activity against methicillin-resistant Staphylococcus epidermidis ATCC 35984 assessed as biofilm eradication incubated for 24 hrs by CBD assay. Type of series: functional. Conditions: for MBC: Staphylococcus epidermidis, ATCC 35984, 24 h. Put shortly:
as §1

Series [5] has as its system Staphylococcus aureus. In words: Antibacterial activity against methicillin-resistant Staphylococcus aureus clinical isolate 2 incubated for 16 to 18 hrs by broth microdilution method. Type of series: functional.
Series [6] deals with Staphylococcus aureus. In words: Antibacterial activity against methicillin-resistant Staphylococcus aureus BAA-44 incubated for 16 to 18 hrs by broth microdilution method. Type of series: functional.
For series [7], the system named is Staphylococcus aureus. Nature of the series: Antibacterial activity against methicillin-resistant Staphylococcus aureus BAA-1707 incubated for 16 to 18 hrs by broth microdilution method. Type of series: functional.
The test system of series [8] is Staphylococcus epidermidis. In words: Antibacterial activity against methicillin-resistant Staphylococcus epidermidis ATCC 35984 incubated for 16 to 18 hrs by broth microdilution method. The class given is functional.
Series [9] relates to Enterococcus faecium. In words: Antibacterial activity against vancomycin-resistant Enterococcus faecium ATCC 700221 incubated for 16 to 18 hrs by broth microdilution method. Type of series: functional.
Series [10] deals with Enterococcus faecium. In words: Antibiofilm activity against […]-resistant Enterococcus faecium ATCC 700221 assessed as biofilm eradication incubated for 24 hrs by CBD assay. Type of series: functional. Conditions: for MBC: Enterococcus faecium, ATCC 700221, 24 h. Put shortly:
as §1

The nature of series [11]: Induction of hemolysis in human RBC at 200 uM incubated for 1 hr. Conditions: red blood cells, read-out: Activity. Type of series: cell-based, Erythrocyte. Put shortly: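 Human RBCs (EDTA), washed three times in Tris-buffered saline pH 7.2; 2% hRBC with compound at final 200 µM, 1 h 37 °C; supernatant OD405; % hemolysis relative to DMSO (0%) and Triton X (100%).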

Series [12] deals with Staphylococcus aureus. In words: Antibacterial activity against methicillin-resistant Staphylococcus aureus clinical isolate 2 incubated for 16 hrs by broth microdilution method in presence of tiron. The following applies: isolate 2, 16 h. The class given is functional.
The subject of series [13] is Staphylococcus aureus. In words: Antibacterial activity against methicillin-resistant Staphylococcus aureus clinical isolate 2 incubated for 16 hrs by broth microdilution method in presence of Cu2+. The class given is functional. The following applies: isolate 2, 16 h.
Series [14] has as its system Staphylococcus aureus. Nature of the series: Antibacterial activity against methicillin-resistant Staphylococcus aureus clinical isolate 2 incubated for 16 hrs by broth microdilution method in presence of Fe2+. Type of series: functional. The following applies: isolate 2, 16 h.
Series [15] relates to Staphylococcus aureus. In words: Antibacterial activity against methicillin-resistant Staphylococcus aureus clinical isolate 2 incubated for 16 hrs by broth microdilution method. Type of series: functional. The following applies: isolate 2, 16 h.
The subject of series [16] is Staphylococcus epidermidis. Nature of the series: Antibacterial activity against Staphylococcus epidermidis ATCC 12228 incubated for 16 to 18 hrs by broth microdilution method. The class given is functional.
The test system of series [17] is Mycobacterium tuberculosis. In words: Antibacterial activity against Mycobacterium tuberculosis H37Ra ATCC 25177 after 7 days by two-fold serial dilution method. The following applies: H37Ra ATCC 25177, 168 h. The class given is functional.
Another series deals with HeLa. Nature of the series: Cytotoxicity against human HeLa cells after 24 hrs by LDH release assay. The class given is cell-based. An outline of the steps:
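HeLa in DMEM + 10% FBS, 37 °C 5% CO2, at 70–80% confluence treated with 25, 50, 100 µM for 24 h; DMSO vehicle; Triton X-100 2% v/v max-LDH control, medium-only negative; supernatant with LDH reaction mix 30 min room temperature, stopped, absorbance 490 nm.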

The subject of series [18] is Staphylococcus aureus. In words: Antibiofilm activity against methicillin-resistant Staphylococcus aureus BAA-1707 assessed as biofilm eradication incubated for 24 hrs by CBD assay. The class given is functional. The following applies: for MBC: Staphylococcus aureus, BAA-1707, 24 h. Put shortly:
as §1

In series [19] the test system is Staphylococcus aureus. Nature of the series: Ratio of MBEC to MBC for methicillin-resistant Staphylococcus aureus clinical isolate 2 biofilm eradication. The class given is functional. An outline of the steps:
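From the same CBD challenge plate, MBC taken by subculturing 20 µL into 180 µL TSBG overnight at 37 °C (no turbidity); MBEC from recovered pegs in fresh TSBG 24 h; ratio MBEC:MBC against MRSA-2.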

The test system of series [20] is Staphylococcus aureus. In words: Antibiofilm activity against methicillin-resistant Staphylococcus aureus BAA-44 assessed as biofilm eradication incubated for 24 hrs by CBD assay. The class given is functional. Put shortly:
as §1

Broadly, the MIC is the lowest concentration found to suppress growth. One may read the IC50 as the concentration that inhibits the measured activity by half. Low readings indicate greater potency, high ones weaker potency.

≈ marks a conversion by molar mass, not a printed value.

Regarding `Oc1c(Br)ccc2nc3ccccc3nc12`, the MIC against Staphylococcus aureus [1] was 6.25 µM (≈ 1.72 µg/mL); in series [2], 1.7 µg/mL (≈ 6.18 µM).

In the case of `Oc1ccc(Br)c2nc3cc(Br)c(Br)cc3nc12`, the MBEC (with Staphylococcus aureus [3]; in series [4]; with Enterococcus faecium [10]) was above 200 µM throughout. Besides, the MBC (with Staphylococcus aureus [3]; in series [4]; with Enterococcus faecium [10]) was above 200 µM each time. Moreover, the MIC against Staphylococcus aureus [5] worked out at 1.56 µM (≈ 0.675 µg/mL); against Staphylococcus aureus [6], 1.56 µM (≈ 0.675 µg/mL); with Staphylococcus aureus [7] it was 0.56 µM (≈ 0.242 µg/mL); in series [8], 3.13 µM (≈ 1.35 µg/mL); with Enterococcus faecium [9], 6.25 µM (≈ 2.71 µg/mL); with Staphylococcus aureus [12] it was 0.1 µM. The MIC in the series on Staphylococcus aureus [13] was above 100 µM; in the series on Staphylococcus aureus [14] it was 25 µM; against Staphylococcus aureus [15] it was 12.5 µM (≈ 5.41 µg/mL). The hemolysis at 1 h, 200 µM in series [11] is at most 1%.

As to `Cc1nc2c(I)cc(I)c(O)c2nc1C`, the MBC in the series on Staphylococcus aureus [3] came to 93.8 µM (≈ 40 µg/mL); in [4], 23.5 µM (≈ 10 µg/mL). Further, in series [4], the MBEC is 125 µM. Moreover, the MIC in [16] was 2.35 µM (≈ 1 µg/mL); with Enterococcus faecium [9] it was 6.25 µM (≈ 2.66 µg/mL); in series [17], above 50 µM; with Staphylococcus aureus [15], 1.17 µM (≈ 0.498 µg/mL). In the series on HeLa, this compound yielded an IC50 above 100 µM. Besides, the hemolysis at 1 h, 200 µM in [11] is 1.2%.

In the case of `CC(=O)NC[C@H]1CN(c2ccc(N3CCOCC3)c(F)c2)C(=O)O1` [LINEZOLID], the MBEC with Staphylococcus aureus [18] is above 2000 µM. In addition, in the series with Staphylococcus aureus [18], the MBC is 31.3 µM (≈ 10.6 µg/mL). Further, the MIC with Staphylococcus aureus [5] turned out to be 3.13 µM (≈ 1.06 µg/mL); against Staphylococcus aureus [7], 12.5 µM (≈ 4.22 µg/mL); in series [8] it was 3.13 µM (≈ 1.06 µg/mL); with Enterococcus faecium [9] it was 3.13 µM (≈ 1.06 µg/mL); in the series with Staphylococcus aureus [14], 6.25 µM; against Staphylococcus aureus [15], 6.25 µM (≈ 2.11 µg/mL). Also, in series [11], the hemolysis at 1 h, 200 µM was at most 1%.

As to `C[C@H]1c2cccc(O)c2C(=O)C2=C(O)[C@]3(O)C(=O)C(C(N)=O)=C(O)[C@@H](N(C)C)[C@@H]3[C@@H](O)[C@@H]21.O` [DOXYCYCLINE], in the series on Staphylococcus aureus [3], the MBEC was 46.9 µM and the MBC came out at 2 µM. In the series on Staphylococcus aureus [19], the Ratio is above 23.

For `Oc1c(Br)cc(I)c2nc3ccccc3nc12`, the MBEC in the series on Staphylococcus aureus [3] turned out to be 62.5 µM; with Staphylococcus aureus [18], 93.8 µM; in series [4] it was 188 µM; in the series with Staphylococcus aureus [20], 93.8 µM; in the series with Enterococcus faecium [10], 5.9 µM. Also, the MBC was 31.3 µM (≈ 12.6 µg/mL) with Staphylococcus aureus [3]; 23.5 µM (≈ 9.42 µg/mL) in the series with Staphylococcus aureus [18]; 11.7 µM (≈ 4.69 µg/mL) in series [4]; 46.9 µM (≈ 18.8 µg/mL) in the series with Staphylococcus aureus [20] (Staphylococcus aureus, BAA-44, 24 h); 3 µM (≈ 1.2 µg/mL) in the series on Enterococcus faecium [10]. Also, the figures for the minimum inhibitory concentration (MIC) in the series on Enterococcus faecium [9], in the series with Staphylococcus aureus [13] and with Staphylococcus aureus [14] were 6.25 µM (≈ 2.51 µg/mL), 50 µM and 6.25 µM, respectively. Further, the 50% inhibitory concentration (IC50) with HeLa is above 100 µM. In addition, the hemolysis at 1 h, 200 µM in [11] came out at 2.9%.

`CN[C@@H]1[C@H](O[C@H]2[C@H](O[C@H]3[C@H](O)[C@@H](O)[C@H](N=C(N)N)[C@@H](O)[C@@H]3N=C(N)N)O[C@@H](C)[C@]2(O)C=O)O[C@@H](CO)[C@H](O)[C@H]1O` [STREPTOMYCIN] came in with an MIC in series [17] of 1.32 µM (≈ 0.768 µg/mL).

The record behind these values is ChEMBL document CHEMBL3813699, “Structure-Activity Relationships of a Diverse Class of Halogenated Phenazines That Targets Persistent, Antibiotic-Tolerant Bacterial Biofilms and Mycobacterium tuberculosis” (J Med Chem, 2016).
